From ChEMBL document CHEMBL1144928, “Antimalarial activity of novel 1,2,5,6-tetraoxacycloalkanes and 1,2,5-trioxacycloalkanes” (J Med Chem, 2003) come the findings set out here.

Assay [1] can be described thus: (§1) Selectivity index was determined. The assay is classed as functional. The method, boiled down: (§2)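 Selectivity was calculated as the mean EC50 for FM3A cells divided by the mean EC50 for P. falciparum FCR-3.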
For assay [2], the system named is Mus musculus. Nature of the assay: Compound was tested in vitro Antimalarial activity against Plasmodium berghei in infected mice (Mus musculus) administered intraperitoneally. Format: functional. Particulars: ip. The method, boiled down:
(§3)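 Mice infected with P. berghei NK 65 strain, in groups of five, were dosed once daily on days 0–3 with a range of concentrations in olive oil. Dosing was intraperitoneal or oral.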

The subject of assay [3] is Plasmodium falciparum. Nature of the assay: In vitro antimalarial activity against Plasmodium falciparum. Format: functional, organism-based. The method, boiled down: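 Tested against chloroquine-sensitive P. falciparum FCR-3 strain in culture. EC50 was determined by a previously reported protocol.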
In assay [4] the test system is Mus musculus. Nature of the assay: Compound was tested in vitro Antimalarial activity against Plasmodium berghei in infected mice (Mus musculus) administered per orally. The assay is classed as functional. Particulars: po. In outline:
as §3

Assay [5] relates to FM3A. Nature of the assay: Compound was tested in vitro cytotoxicity against FM3A cell. Format: functional, cell-based. Particulars: Mus musculus. The method, boiled down: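 Cytotoxicity control used mouse mammary tumor FM3A cells in culture. The 50% inhibitory concentration (EC50) was determined by a previously reported protocol.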
Assay [6] can be described thus: as §1. The assay is classed as functional. In outline:
as §2
This is another data set of the same source.

Assay [7] relates to Plasmodium falciparum. In words: In vitro antimalarial activity against […]. Format: functional, organism-based.

Usually EC50 stands for the concentration at which the effect is half-maximal. What is called ED50 is the dose at which the effect has come halfway, by size or by number of responders. Read a low ED50 as greater potency.

In the case of `c1ccc(C23OOCCCOOC2C2CCC3C2)cc1` (stereo unspecified), the EC50 in assay [1] came out at 237 µM; in assay [3], 0.19 µM; in assay [5], 45 µM. In addition, the ED50 in assay [2] was 13 mg/kg; in assay [4], greater than 100 mg/kg. For the same compound, the ED90 in assay [2] is 50 mg/kg.

In the case of `CC1(CI)CCOOC2(c3ccccc3)C3CCC(C3)C2OO1` (stereo unspecified), the EC50 in assay [3] is 0.15 µM; in assay [5], 11 µM. In assay [6], this compound showed a Selectivity of 73.

For `CC1(CI)CCOC2(c3ccccc3)C3CCC(C3)C2OO1` (stereo unspecified), the EC50 was 0.005 µM in assay [3] and 15 µM in assay [5]. Also, in assay [6], the Selectivity stood at 3000.

Consider `Fc1ccc(C2OOC3C4CCC(C4)C3(c3ccccc3)OO2)cc1` (stereo unspecified), for which the EC50 in assay [3] was 1 µM; in assay [5], 11 µM. In addition, the Selectivity in assay [6] stood at 11.

Take `c1ccc(C23OOC(C4CCCCC4)OOC2C2CCC3C2)cc1` (stereo unspecified): in assay [2], the ED50 is 70 mg/kg and the ED90 was greater than 100 mg/kg. This compound displayed an EC50 in assay [7] of 0.21 µM. Besides, the Selectivity in assay [6] is 52.

In the case of `C[C@@H]1CC[C@H]2[C@@H](C)C(=O)O[C@@H]3O[C@@]4(C)CC[C@@H]1[C@]32OO4` [ARTEMISININ], in assay [2], it took a dose of 5.4 mg/kg to reach the 50% effect level (ED50) and the ED90 came out at 13 mg/kg. In assay [4], the ED50 is 32 mg/kg and the ED90 was determined as 89 mg/kg. In assay [6], the Selectivity is 1000.

Regarding `CC1(C2OOC3C4CCC(C4)C3(c3ccccc3)OO2)CCCC1` (stereo unspecified), the EC50 amounted to 0.13 µM in assay [3] and 5.9 µM in assay [5]. In addition, the Selectivity in assay [6] was 45.

`c1ccc(C23OOC4(CCCCC4)OOC2C2CCC3C2)cc1` (stereo unspecified) [TETRACYCLOALKANES]: the EC50 in assay [3] stood at 0.45 µM; in assay [5] it was 11 µM. Further, in assay [6], the Selectivity stood at 24.

As to `CC1(CI)COC2(c3ccccc3)C3CCC(C3)C2OO1` (stereo unspecified), the EC50 in assay [3] stood at 1 µM; in assay [5] it was 11 µM. For the same compound, the Selectivity in assay [6] amounted to 11.

As to `c1ccc(C2OOC3C4CCC(C4)C3(c3ccccc3)OO2)cc1` (stereo unspecified), the EC50 in assay [3] amounted to 1.5 µM; in assay [5] it was 13 µM. This compound came in with a Selectivity in assay [6] of 9.
